Results on 5 compounds are retold here after ChEMBL document CHEMBL1145446, “Phosphonated carbocyclic 2'-oxa-3'-azanucleosides as new antiretroviral agents” (J Med Chem, 2007).

Structures are written as SMILES. In brackets after ≈: the same amount, converted by molar mass. Activity calls are given as the source filed them. The rule behind the calls is not given here.

Data set [1] has as its system Human T-cell leukemia virus type I. Put plainly: Inhibition of HTLV1 reverse transcriptase. Summed up: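 Cell-free assay of HTLV-1 reverse transcriptase, with compounds activated by incubation with human PBMC crude extract. Reverse transcription was read out by RT-PCR using a 20-cycle amplification program.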
Data set [2] has the same test system. Briefly: Antiviral activity against HTLV1 in human PBMC. The data set is classed as functional. In outline: (§1)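 Fresh human PBMC cultures were given compound at 100, 25, 5 or 1 µM immediately before exposure to HTLV-1. Infection was read out as Tax/Rex viral mRNA expression by liquid hybridization assay 3 weeks after virus exposure.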
The subject of the next data set is PBMC. Briefly: Cytotoxicity against PBMC after 1 week by trypan blue exclusion test. It counts as cell-based. The conditions noted are these: human, 168 h. Summed up:
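Freshly separated PBMCs were cultured short-term with compound and interleukin 2, without other stimuli. Cell growth and death were assessed on day 7, and cytotoxicity was expressed as CC20.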

Data set [3] relates to Human T-cell leukemia virus type I. Put plainly: Antiviral activity against HTLV1 in human PBMC at 5 uM. It counts as functional, organism-based. In outline: as §1
Data set [4] shares this test system. Briefly: Antiviral activity against HTLV1 in human PBMC at 100 uM. The data set is classed as functional, organism-based. Summed up:
as §1

For data set [5] the test system is unchanged. Put plainly: Antiviral activity against HTLV1 in human PBMC at 25 uM. It counts as functional, organism-based. In outline: as §1
Data set [6] shares this test system. Briefly: Antiviral activity against HTLV1 in human PBMC at 1 uM. The data set is classed as functional, organism-based. In outline: as §1

`Cc1cn([C@H]2C[C@H](N=[N+]=[N-])[C@@H](CO)O2)c(=O)[nH]c1=O` [ZIDOVUDINE] displayed an MIC in data set [1] of 4 nM (≈ 1.07 ng/mL). The compound further had an MPC in data set [2] of 1 µM. This compound showed a CC20 with PBMC of 1153 µM. In the data set with PBMC, this compound registered a GI25 of 15 µM. Besides, the outcome in data set [3], in data set [4], in data set [5] and in data set [6] was Active.
`CCOP(=O)(CC1CC(n2cc(Br)c(=O)[nH]c2=O)ON1C)OCC` (racemic) displayed an MIC in data set [1] of 8 nM (≈ 3.41 ng/mL). In data set [2], this compound displayed an MPC greater than 100 µM. In addition, in the data set on PBMC, the CC20 was greater than 2048 µM and the GI25 turned out to be 215 µM.
Compound `CCOP(=O)(CC1CC(n2cc(F)c(=O)[nH]c2=O)ON1C)OCC` (stereo not given) yielded an MPC in data set [2] of 1 µM. Moreover, the CC20 with PBMC is greater than 2048 µM. The compound further returned a GI25 in the data set with PBMC of 119 µM. The outcome in data set [3], in data set [4], in data set [5] and in data set [6] was Active.
Compound `CCOP(=O)(CC1CC(n2cnc3c(N)ncnc32)ON1C)OCC` (racemic) had an MIC in data set [1] greater than 10000 nM. The compound further yielded an MPC in data set [2] greater than 100 µM. In the data set with PBMC, this compound returned a CC20 greater than 2048 µM and a GI25 of 121 µM.
In data set [2], `CCOP(=O)(CC1CC(n2cc(C)c(=O)[nH]c2=O)ON1C)OCC` (stereo not given) registered an MPC of 1 µM. The CC20 in the data set with PBMC is greater than 2048 µM. This compound also gave a GI25 with PBMC of 817 µM. In addition, the result in data set [3], in data set [4], in data set [5] and in data set [6] was Active.
